In brackets after ≈: the same amount, converted by molar mass.
How the values were obtained:
Escherichia coli [1] = assay: Tested for growth inhibition against Escherichia coli; type: functional; set-up: concentration or dose not given beside the values
Method in brief: (§1)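 Broth growth assay in BHI medium; log-phase culture (24 h plate, 1 h then 2 h at 37 °C with shaking) added to tubes with derivative at 20 mM final, 37 °C for 7 h. Starting CFU/mL 2×10^5 (E. coli) or 5×10^5 (L. inocua). Standard plate counts; % inhibition = (ΔCFU 0–7 h control − ΔCFU 0–7 h test)/ΔCFU 0–7 h control.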

Listeria innocua [2] = assay: Tested for growth inhibition against Listeria inocua; type: functional; set-up: concentration or dose not given beside the values; method in brief: as §1
Listeria innocua [3] = assay: Tested for minimum inhibitory concentration against Listeria inocua; type: functional
[4] = target: Lactotransferrin (Bos taurus) (UniProt P24627); assay: Tested for iron mobilization from lactoferrin at physiological pH after 24 hours
Sequence of Lactotransferrin (Bos taurus) (P24627 whole entry): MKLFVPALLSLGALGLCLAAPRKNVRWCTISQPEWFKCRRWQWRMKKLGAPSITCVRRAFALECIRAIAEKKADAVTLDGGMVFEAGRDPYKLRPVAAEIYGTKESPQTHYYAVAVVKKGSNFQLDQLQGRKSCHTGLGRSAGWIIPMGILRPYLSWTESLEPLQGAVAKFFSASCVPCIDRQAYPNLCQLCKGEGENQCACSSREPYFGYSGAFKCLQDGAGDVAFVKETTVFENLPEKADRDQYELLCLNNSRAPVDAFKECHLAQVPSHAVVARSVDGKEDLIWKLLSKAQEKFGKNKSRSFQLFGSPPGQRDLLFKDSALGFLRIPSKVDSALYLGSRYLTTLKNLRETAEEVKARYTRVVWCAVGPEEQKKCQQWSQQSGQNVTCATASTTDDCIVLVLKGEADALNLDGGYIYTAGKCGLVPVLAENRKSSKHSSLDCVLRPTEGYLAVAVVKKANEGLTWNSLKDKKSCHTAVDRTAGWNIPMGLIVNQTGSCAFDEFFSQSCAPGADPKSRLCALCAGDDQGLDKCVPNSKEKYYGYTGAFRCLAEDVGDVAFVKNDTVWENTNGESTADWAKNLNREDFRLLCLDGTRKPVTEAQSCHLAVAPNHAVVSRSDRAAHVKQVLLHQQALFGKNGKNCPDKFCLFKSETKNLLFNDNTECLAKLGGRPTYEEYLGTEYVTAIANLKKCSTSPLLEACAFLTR
Method in brief: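 Lactoferrin fully iron(III)-saturated with FeCl3 in 0.1 M sodium bicarbonate overnight at room temperature (0.78 mM iron); 1.0 mL dialysed against 4 mL chelator (2 mM in 4× PBS) for 24 h at room temperature. Dialysate absorbance at 456 nm, converted by chelator–iron(III) calibration curves; protected derivatives measured after adding an unprotected chelator to the dialysate.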

Escherichia coli [5] = assay: Tested for minimum inhibitory concentration against Escherichia coli; type: functional
Method in brief: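 Agar dilution on BHI agar with 2-fold dilutions; spots of 10^4–10^5 CFU applied by multipoint inoculator, 18 h at 37 °C, growth judged visually.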

Structure (SMILES)	Growth inhibition (Escherichia coli [1]) [%]	Growth inhibition (Listeria innocua [2]) [%]	MIC (Listeria innocua [3]) [mM]	Iron mobilized [4] [%]	MIC (Escherichia coli [5]) [mM]
CCC(=O)NCCn1ccc(=O)c(O)c1C	100	86	25 (≈ 5610 µg/mL)	61	5 (≈ 1120 µg/mL)
CCn1ccc(=O)c(OCc2ccccc2)c1C	53	72	50 (≈ 12200 µg/mL)	2	50 (≈ 12200 µg/mL)
Cc1c(O)c(=O)ccn1CCN	100	93	25 (≈ 4200 µg/mL)	60	5 (≈ 841 µg/mL)
Cc1c(OCc2ccccc2)c(=O)ccn1CCN	0	34	50 (≈ 12900 µg/mL)	4	50 (≈ 12900 µg/mL)
C=C(C)C(=O)NCCn1ccc(=O)c(O)c1C	100	90	25 (≈ 5910 µg/mL)	63	5 (≈ 1180 µg/mL)
C=CC(=O)NCCn1ccc(=O)c(O)c1C	100	87	25 (≈ 5560 µg/mL)	62	5 (≈ 1110 µg/mL)
CCn1ccc(=O)c(O)c1C	100	89	25 (≈ 3830 µg/mL)	71	5 (≈ 766 µg/mL)
